What all share (format): functional
The test system of test [1] is Nakaseomyces glabratus. Description: Antimicrobial activity against 5-fluorocytosine resistant and ura3 harboring Candida glabrata 66032u-FC6 harboring Fcy1 T92deltastop mutant assessed as lowest concentration inhibiting growth >=80% by broth microdilution method. Summed up:
(§1)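 Broth microdilution with 5FC or 5FU in RPMI 1640 buffered with 0.165 M MOPS, pH 7.0, plus 2% dextrose, replacing the YPD of the cited protocol. Drug stocks were in 50% DMSO, and final DMSO was ≤0.5%. Plates were incubated at 35°C and read at 630 nm. MIC was the lowest concentration giving ≥80% growth inhibition relative to the drug-free control.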
Background: Dilution methods test growth across graded concentrations, often in twofold steps.

Test [2] relates to Nakaseomyces glabratus. Description: Antimicrobial activity against 5-fluorocytosine resistant and ura3 harboring Candida glabrata BG14-FC8 harboring Fcy2L E238-V277dup mutant assessed as lowest concentration inhibiting growth >=80% by broth microdilution method. Summed up: as §1
Test [3] has as its system Nakaseomyces glabratus. Description: Antimicrobial activity against 5-fluorocytosine resistant Candida glabrata 66032-FC5 harboring Fcy1 A15D mutant assessed as lowest concentration inhibiting growth >=80% by broth microdilution method. Summed up: as §1
For test [4], the system named is Nakaseomyces glabratus. Description: Antimicrobial activity against 5-fluorocytosine resistant Candida glabrata isolate 20408.055 harboring Fur1 G210D mutant assessed as lowest concentration inhibiting growth >=80% by broth microdilution method. Summed up: as §1
For test [5], the system named is Nakaseomyces glabratus. Description: Antimicrobial activity against 5-fluorocytosine resistant and ura3 harboring Candida glabrata BG14-FC4 harboring Fcy1 E17stop mutant assessed as lowest concentration inhibiting growth >=80% by broth microdilution method. Summed up:
as §1

The test system of test [6] is Nakaseomyces glabratus. Description: Antimicrobial activity against 5-fluorocytosine resistant and ura3 harboring Candida glabrata 66032u assessed as lowest concentration inhibiting growth >=80% by broth microdilution method. Summed up:
as §1

The test system of test [7] is Nakaseomyces glabratus. Description: Antimicrobial activity against 5-fluorocytosine resistant Candida glabrata 66032-FC4 harboring Fcy1 A15D mutant assessed as lowest concentration inhibiting growth >=80% by broth microdilution method. Summed up:
as §1

Test [8] concerns Nakaseomyces glabratus. Description: Antimicrobial activity against 5-fluorocytosine resistant and ura3 harboring Candida glabrata 66032u-FC1 harboring Fcy2L W291stop mutant assessed as lowest concentration inhibiting growth >=80% by broth microdilution method. Summed up: as §1
Test [9] deals with Nakaseomyces glabratus. Description: Antimicrobial activity against 5-fluorocytosine resistant Candida glabrata 66032-FC6 harboring Fcy1 G11D mutant assessed as lowest concentration inhibiting growth >=80% by broth microdilution method. Summed up: as §1
Test [10] concerns Nakaseomyces glabratus. Description: Antimicrobial activity against 5-fluorocytosine resistant Candida glabrata 66032-FC1 harboring Fur1 183K mutant assessed as lowest concentration inhibiting growth >=80% by broth microdilution method. Summed up: as §1
Test [11] relates to Nakaseomyces glabratus. Description: Antimicrobial activity against 5-fluorocytosine resistant Candida glabrata isolate 20251.021 harboring Fcy1 T84L mutant assessed as lowest concentration inhibiting growth >=80% by broth microdilution method. Summed up: as §1
The test system of test [12] is Nakaseomyces glabratus. Description: Antimicrobial activity against 5-fluorocytosine resistant Candida glabrata isolate TE34-75 harboring FcY2J 1384F mutant assessed as lowest concentration inhibiting growth >=80% by broth microdilution method. Summed up: as §1
Test [13] has as its system Nakaseomyces glabratus. Description: Antimicrobial activity against 5-fluorocytosine resistant Candida glabrata 66032-FC3 harboring Fur1 G71V mutant assessed as lowest concentration inhibiting growth >=80% by broth microdilution method. Summed up:
as §1

In test [14] the test system is Nakaseomyces glabratus. Description: Antimicrobial activity against 5-fluorocytosine resistant and ura3 harboring Candida glabrata 66032u-FC5 harboring Fcy2L E342stop mutant assessed as lowest concentration inhibiting growth >=80% by broth microdilution method. Summed up: as §1
The subject of test [15] is Nakaseomyces glabratus. Description: Antimicrobial activity against 5-fluorocytosine resistant and ura3 harboring Candida glabrata BG14 assessed as lowest concentration inhibiting growth >=80% by broth microdilution method. Summed up:
as §1

Test [16] concerns Nakaseomyces glabratus. Description: Antimicrobial activity against 5-fluorocytosine resistant Candida glabrata 66032 assessed as lowest concentration inhibiting growth >=80% by broth microdilution method. Summed up: as §1
The test system of test [17] is Nakaseomyces glabratus. Description: Antimicrobial activity against 5-fluorocytosine resistant Candida glabrata 66032-FC2 harboring Fur1 deltaG73-V81mutant assessed as lowest concentration inhibiting growth >=80% by broth microdilution method. Summed up:
as §1

Test [18] has as its system Nakaseomyces glabratus. Description: Antimicrobial activity against 5-fluorocytosine resistant and ura3 harboring Candida glabrata 66032u-FC10 harboring Fcy2L Q396stop mutant assessed as lowest concentration inhibiting growth >=80% by broth microdilution method. Summed up: as §1
In test [19] the test system is Nakaseomyces glabratus. Description: Antimicrobial activity against 5-fluorocytosine resistant and ura3 harboring Candida glabrata 66032u-FC3 harboring Fcy1 H59D mutant assessed as lowest concentration inhibiting growth >=80% by broth microdilution method. Summed up:
as §1

For test [20], the system named is Nakaseomyces glabratus. Description: Antimicrobial activity against 5-fluorocytosine resistant Candida glabrata isolate TE34-78 harboring Fcr1 L136R mutant assessed as lowest concentration inhibiting growth >=80% by broth microdilution method. Summed up: as §1

Each structure is given as a SMILES string. Values after ≈ are worked out from the molar mass of the structure shown.

A word on the MIC: it is the smallest concentration in the dilution series that meets the test's criterion for growth inhibition. In the case of `Nc1nc(=O)[nH]cc1F` [FLUCYTOSINE], the MIC in the test with Nakaseomyces glabratus [1] is at least 32 mg/L; with Nakaseomyces glabratus [2] it was 1 mg/L (≈ 7.75 µM); in the test with Nakaseomyces glabratus [3], at least 32 mg/L; in the test with Nakaseomyces glabratus [4] it was at least 32 mg/L; with Nakaseomyces glabratus [5] it was at least 32 mg/L; in the test on Nakaseomyces glabratus [6] it was 0.008 mg/L (≈ 0.062 µM). The MIC in the test on Nakaseomyces glabratus [7] is at least 32 mg/L; in the test with Nakaseomyces glabratus [8] it was 1 mg/L (≈ 7.75 µM); in the test on Nakaseomyces glabratus [9], at least 32 mg/L; in the test on Nakaseomyces glabratus [10], at least 32 mg/L; in the test with Nakaseomyces glabratus [11], at least 32 mg/L; in the test on Nakaseomyces glabratus [12], 0.25 mg/L (≈ 1.94 µM). Also, the MIC was at least 32 mg/L with Nakaseomyces glabratus [13]; 1 mg/L (≈ 7.75 µM) in the test with Nakaseomyces glabratus [14]; 0.03 mg/L (≈ 0.232 µM) in the test with Nakaseomyces glabratus [15]; 0.03 mg/L (≈ 0.232 µM) in the test with Nakaseomyces glabratus [16]; at least 32 mg/L with Nakaseomyces glabratus [17]; 1 mg/L (≈ 7.75 µM) in the test with Nakaseomyces glabratus [18]. Also, the MIC with Nakaseomyces glabratus [19] and with Nakaseomyces glabratus [20] was at least 32 mg/L each time.

These data come from ChEMBL document CHEMBL1687799, “Mutational analysis of flucytosine resistance in Candida glabrata” (2010).
